Calls of active or inactive are those of the source. The rule behind the calls is not given here.
Assays:
Rattus norvegicus [1] = test: Inhibition of VEGF-induced vascular permeability in intradermally dosed Sprague-Dawley rat assessed as reduction in extravasation of Evans blue dye by Miles assay; type: functional, organism-based
Outline: (§1)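 Male Sprague–Dawley rats (250–300 g) were anesthetized and shaved, then re-anesthetized 2–3 days later and given 150 μL 1% Evans blue i.v. After 15 min, 15 μL was injected intradermally: VEGF (100 ng/mL), compound (1, 5 or 10 μg/mL) in PBS, or PBS alone. Skin was dissected after 1 h, dye eluted with formamide at 56 °C, and OD read at 620 nm. n = 3 at 10 μg/mL.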

HUVEC [2] = test: Toxicity in HUVECs at 25 uM; type: cell-based; details: human
HUVEC [3] = test: Toxicity in HUVECs at 12.5 uM; type: cell-based; details: human
Rattus norvegicus [4] = test: Inhibition of VEGF-induced vascular permeability in intradermally dosed Sprague-Dawley rat assessed as reduction in extravasation of Evans blue dye at 10 ug/ml by Miles assay; type: functional; outline: as §1
HUVEC [5] = test: Inhibition of VEGF-induced angiogenesis in HUVECs assessed as reduction in capillary-like tube formation on matrigel at 25 uM incubated for 6 hrs by fluorescence microscopy; type: functional; details: Homo sapiens
Outline: (§2)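 HUVECs were cultured to the supplier's standard protocol. 5 × 10^4 cells were plated on basement membrane extract in medium with VEGF (10 ng/mL), with or without compound, and incubated 6 h. Cells were stained with 2 μM Calcein AM in PBS for 30 min. Tubes were imaged by fluorescence microscopy and quantified by image analysis against untreated cultures. Means ± SD, n = 3.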

HUVEC [6] = test: Inhibition of VEGF-induced angiogenesis in HUVECs assessed as reduction in capillary-like tube formation on matrigel at 12.5 uM incubated for 6 hrs by fluorescence microscopy; type: functional; details: Homo sapiens; outline: as §2

With `C=C(CC[C@@H](C)[C@H]1CC[C@@]2(C)[C@@H]3[C@@H](O)[C@@H](O)[C@H]4C(C)(C)[C@@H](O[C@@H]5OC[C@@H](O)[C@H](O)[C@H]5O)CC[C@@]45C[C@@]35CC[C@]12C)C(C)C` (relative stereo) the inhibition (Rattus norvegicus [1]) was “inactive”.

For `C=C(CC[C@@H](C)[C@H]1[C@@H](O)C[C@@]2(C)[C@@H]3C[C@@H](O)[C@H]4C(C)(C)[C@@H](O)CC[C@@]45C[C@@]35CC[C@]12C)C(C)C` (relative stereo), the inhibition (Rattus norvegicus [1]) was “inactive”.

In the case of `C=C(CC[C@@H](C)[C@H]1[C@@H](O)C[C@@]2(C)[C@@H]3C[C@@H](O)[C@H]4C(C)(C)[C@@H](O[C@@H]5OC[C@@H](O)[C@H](O)[C@H]5O)CC[C@@]45C[C@@]35CC[C@]12C)C(C)C` (relative stereo), the inhibition (Rattus norvegicus [1]) is reported as “Dose-dependent effect”.

`C=C(CC[C@@H](C)[C@H]1[C@@H](O)C[C@@]2(C)[C@@H]3[C@@H](O)[C@@H](O)[C@H]4C(C)(C)[C@@H](O[C@@H]5OC[C@@H](O)[C@H](O)[C@H]5O)CC[C@@]45C[C@@]35CC[C@]12C)C(C)C` was tested, and the Activity (HUVEC [2]) was “Non-toxic”, the inhibition (Rattus norvegicus [1]) was “Dose-dependent effect” and the Activity (HUVEC [3]) was “Non-toxic”. The “inhibition (INH)” value (Rattus norvegicus [4]) was 64%, the inhibition at 25 µM (HUVEC [5]) was 59.5% and the inhibition at 12.5 µM (HUVEC [6]) was 28.5%.

For `C=C(CC[C@@H](C)[C@H]1[C@@H](O)C[C@@]2(C)[C@@H]3[C@@H](O)C[C@H]4C(C)(C)[C@@H](O[C@@H]5OC[C@@H](O)[C@H](O)[C@H]5O)CC[C@@]45C[C@@]35CC[C@]12C)C(C)C`, the inhibition (Rattus norvegicus [1]) was “Dose-dependent effect”.

With `C=C(CC[C@@H](C)[C@H]1CC[C@@]2(C)[C@@H]3[C@@H](O)[C@@H](O)[C@H]4C(C)(C)[C@@H](O)CC[C@@]45C[C@@]35CC[C@]12C)C(C)C` the inhibition (Rattus norvegicus [1]) was “inactive”.

— ChEMBL document CHEMBL2069227, “Cycloartane-type triterpenes from the leaves of Homonoia riparia with VEGF-induced angiogenesis inhibitory activity” (J Nat Prod, 2012)
